Source: ChEMBL document CHEMBL2163298, “Inhibition of human topoisomerases I and II by simocyclinone D8” (J Nat Prod, 2012)
Calls of active or inactive are those of the source. The rule behind the calls is not given here.

Key:
[1] = target: DNA topoisomerase 2-alpha (Homo sapiens) (UniProt P11388); experiment: Dissociation of human topo 2-etoposide-DNA ternary complex assessed as nicked DNA formation at 150 uM after 20 mins by two-step DNA cleavage assay; settings: in the assay text read “linear DNA” for “nicked DNA”
DNA topoisomerase 2-alpha (Homo sapiens), sequence (P11388 whole entry): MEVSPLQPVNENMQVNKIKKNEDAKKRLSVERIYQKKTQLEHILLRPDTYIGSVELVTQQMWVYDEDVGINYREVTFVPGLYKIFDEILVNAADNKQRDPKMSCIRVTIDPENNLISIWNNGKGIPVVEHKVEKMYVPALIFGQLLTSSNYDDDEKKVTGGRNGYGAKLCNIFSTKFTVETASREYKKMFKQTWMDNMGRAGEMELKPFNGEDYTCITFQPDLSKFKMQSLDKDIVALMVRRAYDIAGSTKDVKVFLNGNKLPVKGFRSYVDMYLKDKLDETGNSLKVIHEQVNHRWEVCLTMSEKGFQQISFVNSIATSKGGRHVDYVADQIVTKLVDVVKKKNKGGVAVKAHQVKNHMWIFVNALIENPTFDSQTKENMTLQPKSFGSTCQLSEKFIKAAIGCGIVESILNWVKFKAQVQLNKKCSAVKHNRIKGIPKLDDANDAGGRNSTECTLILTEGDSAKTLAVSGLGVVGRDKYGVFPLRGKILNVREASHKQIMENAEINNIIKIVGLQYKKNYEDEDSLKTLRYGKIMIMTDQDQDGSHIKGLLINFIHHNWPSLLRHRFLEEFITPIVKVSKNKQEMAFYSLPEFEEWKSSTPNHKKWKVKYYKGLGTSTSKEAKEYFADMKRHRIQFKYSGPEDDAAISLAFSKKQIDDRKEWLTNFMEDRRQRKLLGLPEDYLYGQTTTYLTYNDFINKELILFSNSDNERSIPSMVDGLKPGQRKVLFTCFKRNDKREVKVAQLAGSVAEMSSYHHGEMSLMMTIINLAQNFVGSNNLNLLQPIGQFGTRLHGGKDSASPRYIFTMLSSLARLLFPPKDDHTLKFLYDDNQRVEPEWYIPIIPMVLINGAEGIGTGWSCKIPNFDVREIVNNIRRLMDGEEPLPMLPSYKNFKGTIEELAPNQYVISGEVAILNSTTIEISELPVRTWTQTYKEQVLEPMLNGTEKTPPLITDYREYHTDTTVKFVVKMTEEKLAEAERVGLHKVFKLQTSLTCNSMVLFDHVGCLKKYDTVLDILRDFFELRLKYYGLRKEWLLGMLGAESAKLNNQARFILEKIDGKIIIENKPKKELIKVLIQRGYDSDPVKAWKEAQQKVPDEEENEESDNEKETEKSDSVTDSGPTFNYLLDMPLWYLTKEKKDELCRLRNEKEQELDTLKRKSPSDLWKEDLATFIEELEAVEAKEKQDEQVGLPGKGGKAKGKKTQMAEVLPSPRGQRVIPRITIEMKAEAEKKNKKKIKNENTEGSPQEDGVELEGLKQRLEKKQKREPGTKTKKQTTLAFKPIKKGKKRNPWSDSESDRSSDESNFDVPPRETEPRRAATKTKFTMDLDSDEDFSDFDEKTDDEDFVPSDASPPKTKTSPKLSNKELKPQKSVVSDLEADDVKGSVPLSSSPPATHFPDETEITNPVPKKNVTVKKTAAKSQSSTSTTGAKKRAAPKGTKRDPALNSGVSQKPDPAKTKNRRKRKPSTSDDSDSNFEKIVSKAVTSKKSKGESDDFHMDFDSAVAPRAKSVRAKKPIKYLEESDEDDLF
Method in brief: (§1)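 Human Topo II with 7.5 μM etoposide on relaxed plasmid DNA (50 mM Tris-HCl pH 8, 10 mM MgCl2, 10 mM DTT, 1 mM ATP, BSA; 6-fold scale), 37 °C 5 min. Then 150 μM SD8 or 2% DMSO at 37 °C. Timed aliquots stopped with 1% SDS, then EDTA/proteinase K 50 °C 60 min. Linear DNA quantified on ethidium agarose gels.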

[2] = target: DNA topoisomerase 2-alpha (Homo sapiens) (UniProt P11388); experiment: Inhibition of human topoisomerase 2-mediated plasmid DNA cleavage at 25 to 200 uM after 10 mins by agarose gel electrophoresis electrophoresis
Method in brief: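 Relaxed plasmid (0.3 μg) with 5 units human Topo II and 1 mM ATP at 37 °C for 10 min. Buffer: pH 8, 10 mM MgCl2. Stopped with 1% SDS, then EDTA and proteinase K at 50 °C for 60 min. Extracted and run on ethidium agarose gels.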

[3] = target: T1, DNA topoisomerase 1 (Homo sapiens) (UniProt P11387); experiment: Inhibition of human topoisomerase 1-mediated relaxation of supercoiled pBR322 DNA at 50 to 400 uM after 15 to 30 mins by agarose gel electrophoresis in presence of 100 mM NaCl
T1 sequence (whole entry): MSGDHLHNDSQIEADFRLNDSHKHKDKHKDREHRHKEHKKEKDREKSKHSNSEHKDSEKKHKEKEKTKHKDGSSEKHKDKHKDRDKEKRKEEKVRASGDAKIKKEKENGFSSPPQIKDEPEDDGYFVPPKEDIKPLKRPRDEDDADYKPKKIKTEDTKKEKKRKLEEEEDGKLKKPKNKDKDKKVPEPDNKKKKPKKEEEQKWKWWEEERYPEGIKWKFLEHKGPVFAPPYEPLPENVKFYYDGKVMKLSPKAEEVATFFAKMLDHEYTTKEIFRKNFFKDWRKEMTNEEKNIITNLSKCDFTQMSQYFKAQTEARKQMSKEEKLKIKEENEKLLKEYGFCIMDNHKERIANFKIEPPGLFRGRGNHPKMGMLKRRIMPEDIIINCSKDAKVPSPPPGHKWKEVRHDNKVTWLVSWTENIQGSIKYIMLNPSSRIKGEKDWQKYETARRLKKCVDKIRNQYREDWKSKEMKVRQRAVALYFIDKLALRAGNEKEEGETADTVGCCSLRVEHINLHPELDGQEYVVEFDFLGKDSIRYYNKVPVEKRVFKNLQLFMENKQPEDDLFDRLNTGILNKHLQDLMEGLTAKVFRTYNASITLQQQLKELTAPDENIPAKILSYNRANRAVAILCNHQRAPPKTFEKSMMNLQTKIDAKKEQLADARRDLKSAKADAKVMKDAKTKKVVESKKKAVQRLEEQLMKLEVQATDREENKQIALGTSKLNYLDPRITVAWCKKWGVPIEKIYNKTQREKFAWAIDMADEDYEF
Method in brief: (§2)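 Human Topo I relaxation of supercoiled pBR322 at 37 °C, run as the standard assay. Mg2+ raised up to 1 mM, NaCl up to 100 mM, or potassium glutamate up to 200 mM. Products resolved on agarose gels.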

[4] = target: DNA topoisomerase 2-alpha (Homo sapiens) (UniProt P11388); experiment: Dissociation of human topo 2-etoposide-DNA ternary complex assessed as reduction in […] formation at 150 uM by two-step DNA cleavage assay; method in brief: as §1
[5] = target: T2, Topoisomerase I (Bos taurus) (UniProt Q2HPH0); experiment: Inhibition of calf thymus topoisomerase 1-mediated relaxation of supercoiled pBR322 DNA after 15 mins by agarose gel electrophoresis
T2 sequence (whole entry): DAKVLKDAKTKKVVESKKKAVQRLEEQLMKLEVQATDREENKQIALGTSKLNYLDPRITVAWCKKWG
Method in brief: (§3)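 Supercoiled pBR322 (0.3 μg) relaxed by human Topo I (1 unit, 30 min; or 2 units, 15 min) or calf thymus Topo I (0.5 unit, 15 min), 37 °C. Buffer: 50 mM Tris-HCl pH 7.5, 1 mM MgCl2, 1 mM DTT, 50 μg/mL BSA. Stopped with 25 mM EDTA. Run on 1.2% agarose in TAE, ethidium-stained and quantified. IC50 taken from these gels.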

[6] = target: DNA topoisomerase 2-alpha (Homo sapiens) (UniProt P11388); experiment: Inhibition of human topoisomerase 2-mediated plasmid DNA cleavage preincubated at 150 uM for 5 mins before addition of poison measured after 10 mins by agarose gel electrophoresis
Method in brief: (§4)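 Two-step assay at 4-fold scale: Topo I or human Topo II with 150 μM SD8, 37 °C 5 min. Aliquots then given 7.5 μM CPT (Topo I) or 7.5 μM etoposide (Topo II), 37 °C 10 min. Stopped with 1% SDS, then proteinase K (Topo I 37 °C 15 min; Topo II 50 °C 60 min). Gel readout.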

[7] = target: T1, DNA topoisomerase 1 (Homo sapiens); experiment: Ratio of CPT IC50 to compound IC50 for human topoisomerase 1-mediated relaxation of supercoiled pBR322 DNA
[8] = target: T1, DNA topoisomerase 1 (Homo sapiens); experiment: Dissociation of human topo 1-CPT-DNA ternary complex assessed as reduction in nicked DNA formation at 160 uM after 10 mins by dilution DNA cleavage assay; set-up: scale not given: the % may be the effect or the level left
Method in brief: (§5)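 Topo I cleavage mix (0.6 μg relaxed plasmid, 5 units human Topo I, 2.5 μM CPT), 37 °C 5 min. Then diluted 10-fold in drug-free buffer or buffer holding 2.5 μM CPT, 160 μM SD8, or both, 37 °C 10 min. SDS/EDTA/proteinase K workup. Nicked DNA normalized to the undiluted control; mean and absolute deviation of two assays.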

[9] = target: T1, DNA topoisomerase 1 (Homo sapiens); experiment: Inhibition of human topoisomerase 1-mediated plasmid DNA cleavage preincubated at 150 uM for 5 mins before addition of poison measured after 10 mins by agarose gel electrophoresis; method in brief: as §4
[10] = target: T1, DNA topoisomerase 1 (Homo sapiens); experiment: Stimulation of human topoisomerase 1-mediated plasmid DNA cleavage at 25 to 200 uM after 10 mins by agarose gel electrophoresis
Method in brief: (§6)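 Relaxed plasmid (0.3 μg) with 5 units human Topo I at 37 °C for 10 min. Buffer: pH 7.5, 1 mM MgCl2. Stopped with 1% SDS, then 25 mM EDTA and 100 μg/mL proteinase K, 37 °C 15 min. Phenol extraction, 1.2% agarose gel with ethidium bromide at 2 V/cm for 12 h. 5 μM CPT reaction as control.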

[11] = target: T1, DNA topoisomerase 1 (Homo sapiens); experiment: Inhibition of human topoisomerase 1-mediated relaxation of supercoiled pBR322 DNA at 50 to 400 uM after 15 to 30 mins by agarose gel electrophoresis in presence of 200 mM potassium glutamate; method in brief: as §2
[12] = target: T1, DNA topoisomerase 1 (Homo sapiens); experiment: Dissociation of human topo 1-CPT-DNA ternary complex assessed as reduction in nicked DNA formation at 150 uM by two-step DNA cleavage assay; set-up: scale not given: the % may be the effect or the level left
Method in brief: (§7)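 Topo I with 7.5 μM CPT on relaxed plasmid DNA (6-fold scaled cleavage mix: 50 mM Tris-HCl pH 7.5, 1 mM MgCl2, 1 mM DTT, BSA), 37 °C 5 min. Then 150 μM SD8 or DMSO (2% final), continued at 37 °C. Aliquots taken at set times, stopped with 1% SDS, then EDTA/proteinase K 37 °C 15 min. Nicked DNA read on ethidium agarose gels.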

[13] = target: T1, DNA topoisomerase 1 (Homo sapiens); experiment: Dissociation of human topo 1-CPT-DNA ternary complex assessed as reduction in nicked DNA formation at 160 uM after 10 mins by dilution DNA cleavage assay in presence of 2.5 uM CPT; set-up: scale not given: the % may be the effect or the level left; method in brief: as §5
[14] = target: T1, DNA topoisomerase 1 (Homo sapiens); experiment: Dissociation of human topo 1-CPT-DNA ternary complex assessed as reduction in nicked DNA formation at 160 uM after 10 mins by dilution DNA cleavage assay relative to untreated-control; set-up: scale not given: the % may be the effect or the level left; method in brief: as §5
[15] = target: T1, DNA topoisomerase 1 (Homo sapiens); experiment: Dissociation of human topo 1-CPT-DNA ternary complex assessed as reduction in nicked DNA formation measuring remaining ternary complex at 150 uM after 20 mins by two-step DNA cleavage assay; method in brief: as §7
[16] = target: T3, DNA topoisomerase 1 (Homo sapiens, UniProt P11387); experiment: Inhibition of human topoisomerase 1-mediated relaxation of supercoiled pBR322 DNA after 15 to 30 mins by agarose gel electrophoresis; method in brief: as §3
T3 sequence (P11387 whole entry): T1 sequence (whole entry)

[17] = target: DNA topoisomerase 2-alpha (Homo sapiens) (UniProt P11388); experiment: Inhibition of human topoisomerase 2-mediated relaxation of supercoiled pBR322 DNA at 50 to 400 uM after 30 mins by agarose gel electrophoresis
Method in brief: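 Human Topo II (2 units) relaxed 0.3 μg supercoiled pBR322 at 37 °C for 30 min. Stopped with 25 mM EDTA, 5 min. Analyzed on agarose gels.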

[18] = target: T1, DNA topoisomerase 1 (Homo sapiens); experiment: Inhibition of human topoisomerase 1-mediated relaxation of supercoiled pBR322 DNA at 50 to 400 uM after 15 to 30 mins by agarose gel electrophoresis in presence of 1 mM magnesium; method in brief: as §2
[19] = target: T1, DNA topoisomerase 1 (Homo sapiens); experiment: Inhibition of human topoisomerase 1-mediated relaxation of supercoiled pBR322 DNA at 50 to 400 uM after 15 to 30 mins by agarose gel electrophoresis; method in brief: as §3
[20] = target: T1, DNA topoisomerase 1 (Homo sapiens); experiment: Inhibition of human topoisomerase 1-mediated plasmid DNA cleavage at 25 to 200 uM after 10 mins by agarose gel electrophoresis; method in brief: as §6

CC(=O)O[C@@H]1[C@@H](C)O[C@@H](c2ccc3c(c2O)[C@@H](O)[C@]24O[C@@]2(C3=O)[C@@]2(O)C(=O)C=C(C)C[C@@]2(O)C[C@@H]4O)C[C@H]1OC(=O)/C=C/C=C/C=C/C=C/C(=O)Nc1c(O)c2ccc(O)c(Cl)c2oc1=O [SIMOCYCLINONE D8]
Activity [1]: 107%
inhibition [2]: Active
inhibition [3]: Active
Activity [4]: inactive
inhibition [5]: Active
inhibition [6]: Active
Ratio IC50 [7]: 0.5
Activity [8]: 55%
inhibition [9]: Active
Activity [10]: inactive
inhibition [11]: Active
Activity [12]: 40%
Activity [13]: 46%
Activity [14]: 20%
Activity [15]: 53%
IC50 [16]: 60 µM
inhibition [17]: Active
inhibition [18]: Active
inhibition [19]: Active
inhibition [20]: Active
